Compound activity from PubChem.
Only some compounds are listed: those with a hit (about 3.7% of all), similar ones and a draw of the others.
KCNK3 inh – human KCNK3 channel inhibition, primary screen | B-score at 10 µM | AID 602410 | CHO-KCNK3 thallium flux, FluxOR fluorescence; active compounds read low | hit rate 0.84% among 340,000;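 active = B-score under library mean minus 4 SD, starting fluorescence ratio at most library mean plus 5 SD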;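 note: more negative B-score means stronger inhibition of thallium flux through KCNK3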
hERG protect – compounds protecting human hERG from proarrhythmic drug block | hit rate 0.51% among 310,000 | CHO-hERG, FluxOR thallium flux, dofetilide IC70 present | activation (rescue from dofetilide block), less the hit threshold, % at 10 µM;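 active = activation above the mean of controls blocked by dofetilide plus 5 SD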;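 note: thallium influx through hERG after potassium depolarization seen as dye fluorescence rise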
Kir21 block – inhibitors of mouse Kir2.1 inward-rectifier potassium channel. HEK293-Kir2.1, FluxOR thallium flux fluorescence; active compounds read low. P35561. B-score at 10 µM. hit rate 0.85% among 310,000;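 active = fluorescence ratio B-score at or below minus 3 SD of library scores, with starting-brightness B-score within 2 SD, cut at about -4.2 in these data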;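 note: channel flux triggered by added potassium and thallium sulfate stimulus; B-score of peak minus minimum fluorescence over baseline after thallium stimulus; more negative B-score means stronger Kir2.1 block with less thallium influx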
KCNQ1 inh – human KCNQ1 channel inhibition | P51787 | CHO-K1 KCNQ1, FluxOR thallium flux fluorescence; active compounds read high | B-score at 10 µM | hit rate 1.3% among 310,000 | AID 2642;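 active = compounds whose thallium flux B-score, printed positive for inhibition, exceeds three library SD while starting fluorescence stays within three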;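 note: channel opened by potassium depolarization with thallium stimulus after 20 min compound exposure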
KCNQ1 act – potentiates or activates the human KCNQ1 potassium channel | B-score at 10 µM | hit rate 0.35% among 310,000 | P51787 | CHO-K1 KCNQ1, thallium flux FluxOR fluorescence; active compounds read high;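 active = fluorescence ratio B-score, a plate-corrected score, at least three library SD, with initial intensity B-score within 5 SD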
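Assay system: CHO-K1 cells stably expressing KCNQ1; Medium: assay buffer with matched DMSO; Also added: K+/Tl+ depolarizing stimulus; Dosing: single dose; Timing: dye 90 min, compound 20 min, room temperature; Measured by: kinetic FluxOR thallium fluorescence, 10-s 1-Hz baseline, 110-s post-stimulus read; Read-out: peak-minus-minimum fluorescence over initial fluorescence, negative-control normalized, B-scored.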
KCNK9 inh – human KCNK9 channel inhibition; HEK293 KCNK9, FluxOR thallium flux fluorescence; active compounds read low; Q9NPC2; B-score at 10 µM; hit rate 1.2% among 310,000; AID 488922;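 active = ratio B-score over 3 SD below the library mean, with starting fluorescence within 5 SD of its mean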;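 note: negative B-score means less thallium flux so channel inhibition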
KCNQ1 block val – human KCNQ1 channel inhibition, validation assay. shares compounds with KCNQ1 inh. KCNQ1 cell line, FluxOR thallium flux fluorescence. inhibition, % at 10 µM. hit rate 93% among 1,600. AID 588353;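 active = primary screen active, with duplicate mean exceeding buffer control mean plus 3 SD of buffer wells, cut at about 28% in these data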;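 note: 0% = buffer control ratio and 100% = XE991 inhibitor control ratio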
CHO KCNQ1 ctr – activity in parental CHO cells lacking KCNQ1; shares compounds with KCNQ1 inh; parental CHO-K1, FluxOR thallium flux fluorescence ratio; active compounds read low; zero means no signal rise above baseline; fluorescence ratio (Tl flux) at 10 µM; hit rate 21% among 1,600; AID 588366;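 active = mean of duplicate thallium-flux fluorescence ratios in parental host cells more than 5 SD below the buffer control mean, cut at about 0.38 in these data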;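 note: ratio is peak minus minimum fluorescence divided by baseline fluorescence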
KCNQ1 APC inh – confirmation of human KCNQ1 potassium channel inhibitors by electrophysiology | KCNQ1-CHO cells, automated patch clamp current | shares compounds with KCNQ1 inh | calls only at 10 µM | hit rate 20% among 490 | AID 624120;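 active = KCNQ1 current drop exceeding 3 SD of negative control wells, seen in both duplicate runs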;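 note: steady state current during a 2 s step from -80 to +40 mV; negative values mean current inhibition and positive values mean potentiation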
KCNQ2 inh – rat KCNQ2 inhibition in KCNQ1 inhibitor specificity screen. shares compounds with KCNQ1 inh. KCNQ2 cells, FluxOR thallium flux fluorescence. inhibition, % at 10 µM. hit rate 71% among 1,600;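 active = mean percent inhibition of the KCNQ2 thallium signal more than 5 SD above the buffer-only control wells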;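 note: KCNQ2 expressed in CHO cells; 0% = buffer control wells and 100% = XE-991 inhibitor control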
KCNQ1-KCNE1 inh – human KCNQ1/KCNE1 inhibition in KCNQ1 specificity screen | shares compounds with KCNQ1 inh | KCNQ1/KCNE1 cells, FluxOR thallium flux fluorescence | inhibition, % at 10 µM | hit rate 77% among 1,600 | AID 652147;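 active = mean percent inhibition of duplicate wells above the buffer-only control mean plus 3 SD of those controls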;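 note: 0% = buffer only wells and 100% = XE-991 inhibitor control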
KCNK9 inh conf – human KCNK9 inhibitor confirmation | shares compounds with KCNK9 inh | HEK293 KCNK9 cells, FluxOR thallium flux fluorescence | inhibition, % at 10 µM | hit rate 43% among 4,900;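 active = thallium signal inhibited by more than 5 SD of the compound-free buffer control wells, on both duplicate plates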;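 note: 0% = assay buffer control wells without compound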
Kir2-1 spec – tests whether KCNK9 modulators also affect mouse Kir2.1. hit rate 4% among 4,900. shares compounds with KCNK9 inh. Kir2.1 cells, FluxOR thallium flux fluorescence. AID 492993. inhibition, % at 10 µM;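 active = thallium signal drop more than 5 SD beyond the mean of the no-compound control wells, seen in both duplicate plates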;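 note: signal is fluorescence rise after thallium addition divided by baseline fluorescence; plate controls were assay buffer only for no effect and full block by chlorpromazine control for full effect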
KCNK9 uninduced – non-induced cell nonspecific activity of KCNK9 modulators; shares compounds with KCNK9 inh; non-induced KCNK9-HEK293, FluxOR thallium flux; inhibition, % at 10 µM; hit rate 40% among 4,900;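 active = thallium signal drop beyond 5 SD of the untreated control mean, on both duplicate plates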;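 note: plate controls were buffer only IC0 wells for no effect and SID17386958 at its maximal inhibitory level for full effect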
KCNK3 inh conf – human KCNK3 channel inhibition, confirmation assay | AID 651638 | hit rate 99% among 2,400 | shares compounds with KCNK3 inh | ratio percent of control, % at 10 µM | CHO-KCNK3 thallium flux, FluxOR fluorescence; 0% buffer, 100% carvedilol maximal block;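 active = ratio percent of control, averaged over triplicates, above buffer control mean plus 5 SD, cut at about 64% in these data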;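 note: ratio is the fluorescence rise from min to max over baseline after thallium stimulus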
KCNK3 uninduced – counter-screen for KCNK3 inhibitors: effect in non-induced cells; shares compounds with KCNK3 inh; non-induced KCNK3 parental cells, FluxOR thallium flux; active compounds read low; thallium flux ratio (lower = more inhibition) at 10 µM; hit rate 40% among 2,400; AID 651747;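 active = thallium flux ratio, averaged over three wells, more than 5 SD below the buffer control mean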;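 note: host cells are CHO cells without KCNK3 induction; ratio is peak minus trough fluorescence over baseline then normalized to buffer controls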
* marks the source's active call; other numbers are inactive results.

How did CCOc1ccc(C(=O)Nc2cccc(-c3nc4cccnc4o3)c2)cc1Cl do in these assays?
KCNK3 inh: -10*; hERG protect: -18; Kir21 block: -0.4; KCNQ1 inh: 9*; KCNQ1 act: inactive; KCNK9 inh: -16*; KCNQ1 block val: 135*; CHO KCNQ1 ctr: 0.47; KCNQ1 APC inh: inactive; KCNQ2 inh: 110%*; KCNQ1-KCNE1 inh: 190%*; KCNK9 inh conf: 46%*; Kir2-1 spec: inactive; KCNK9 uninduced: inactive; KCNK3 inh conf: 125*; KCNK3 uninduced: inactive

How did Cc1ccc(C)c(N2CCN(C(=O)C(Cc3ccccc3)n3cccc3)CC2)c1 (centres undefined) do in these assays?
KCNK3 inh: inactive; hERG protect: -13; Kir21 block: 1; KCNQ1 inh: 14*; KCNQ1 act: inactive; KCNK9 inh: -13*; KCNQ1 block val: 116*; CHO KCNQ1 ctr: 0.36*; KCNQ2 inh: 103%*; KCNQ1-KCNE1 inh: 166%*; KCNK9 inh conf: 58%*; Kir2-1 spec: inactive; KCNK9 uninduced: 40%*

Results for O=C(NCCSCc1ccco1)Nc1cc(Cl)cc(Cl)c1 ?
KCNK3 inh: -13*; hERG protect: -19; Kir21 block: 0.1; KCNQ1 inh: 8*; KCNQ1 act: inactive; KCNK9 inh: -8.2*; KCNQ1 block val: 134*; CHO KCNQ1 ctr: 0.42; KCNQ1 APC inh: inactive; KCNQ2 inh: inactive; KCNQ1-KCNE1 inh: 91%*; KCNK9 inh conf: 68%*; Kir2-1 spec: inactive; KCNK9 uninduced: 32%*; KCNK3 inh conf: 100*; KCNK3 uninduced: inactive

What do the screens show for `CC1=C(C(=O)Nc2ccccc2)C(c2cccs2)NC(=O)N1` (centres undefined)?
KCNK3 inh: inactive; hERG protect: -8; Kir21 block: -1.3; KCNQ1 inh: inactive; KCNQ1 act: inactive; KCNK9 inh: inactive

What do the screens show for `S=c1[nH]nc(-c2cccs2)n1/N=C/c1cn(-c2ccccc2)nc1-c1cccs1`?
KCNK3 inh: inactive; hERG protect: -14; Kir21 block: -2.4; KCNQ1 inh: inactive; KCNQ1 act: inactive; KCNK9 inh: inactive

What do the screens show for `CC(C)COc1cccc(-c2cc(C(=O)N/N=C/c3ccncc3)c3ccccc3n2)c1`?
KCNK3 inh: -10*; hERG protect: -11; Kir21 block: -1.1; KCNQ1 inh: 14*; KCNQ1 act: inactive; KCNK9 inh: inactive; KCNQ1 block val: 182*; CHO KCNQ1 ctr: 0.3*; KCNQ2 inh: 125%*; KCNQ1-KCNE1 inh: active; KCNK3 inh conf: 118*; KCNK3 uninduced: 0.096*

Results for Cc1ccc(NC(=O)c2cc(-c3cccs3)nc3ccccc23)nc1 ?
KCNK3 inh: -11*; hERG protect: -20; Kir21 block: -0.53; KCNQ1 inh: 6*; KCNQ1 act: inactive; KCNK9 inh: inactive; KCNQ1 block val: 88*; CHO KCNQ1 ctr: 0.37*; KCNQ2 inh: 121%*; KCNQ1-KCNE1 inh: 196%*; KCNK3 inh conf: 111*; KCNK3 uninduced: 0.14*

What do the screens show for `Cc1cc(SCC(=O)c2ccc(O)c(O)c2)nc2ccccc12`?
KCNK3 inh: -9.4*; hERG protect: -17; Kir21 block: -1; KCNQ1 inh: 9*; KCNQ1 act: inactive; KCNK9 inh: inactive; KCNQ1 block val: 100*; CHO KCNQ1 ctr: 0.47; KCNQ1 APC inh: inactive; KCNQ2 inh: inactive; KCNQ1-KCNE1 inh: 116%*; KCNK3 inh conf: 120*; KCNK3 uninduced: 0.14*

What do the screens show for `CC(C)Cc1nc(N2CCN(C(=O)c3ccco3)CC2)c(C#N)c2c1CCCC2`?
KCNK3 inh: -10*; hERG protect: -9; Kir21 block: 0.4; KCNQ1 inh: 11*; KCNQ1 act: inactive; KCNK9 inh: -16*; KCNQ1 block val: 116*; CHO KCNQ1 ctr: 0.32*; KCNQ2 inh: 117%*; KCNQ1-KCNE1 inh: inactive; KCNK9 inh conf: 34%*; Kir2-1 spec: inactive; KCNK9 uninduced: 28%*; KCNK3 inh conf: 66*; KCNK3 uninduced: inactive

What do the screens show for `CN(C)CCCn1c2c(c(SCC(=O)Nc3nccs3)nc1=O)CCC2`?
KCNK3 inh: inactive; hERG protect: -10; Kir21 block: -0.67; KCNQ1 inh: inactive; KCNQ1 act: inactive; KCNK9 inh: inactive

How did Cc1cc([N+](=O)[O-])ccc1P(=O)(O)c1ccc([N+](=O)[O-])cc1C do in these assays?
KCNK3 inh: inactive

Results for Cc1cc(/C=N/Nc2ccc([N+](=O)[O-])cn2)c(C)n1-c1ccccc1 ?
KCNK3 inh: inactive; hERG protect: -3; Kir21 block: 0.06; KCNQ1 inh: inactive; KCNQ1 act: inactive; KCNK9 inh: inactive
